Laboratory results published in ChEMBL document CHEMBL5303300, “EUbOPEN Chemogenomics Library - Multiplex” (2023).
Values joined by “and” are separate entries in the source; they are usually repeats but may differ in a detail not shown here. Equal values may be shown once.

Test system: Fibroblast
Assay: Multiplex assay against human fibroblast
Type: toxicity, cell-based
Conditions: number of replicates 2
Summary of the method: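 Cells were classed with CellPathfinder machine-learning gating, first as Hoechst high-intensity objects or normal cells, then (normal cells) as healthy, pyknosed or fragmented nuclei, and finally (pyknosed cells) as mitotic or apoptotic. Staining of live cells at seeding used Hoechst33342, BioTracker Green Microtubule Cytoskeleton Dye, MitoTracker Red and Annexin V Alexa Fluor 680, with imaging on a CQ1 microscope at 37°C and 5% CO2 after compound addition. Tubulin, mitochondrial-mass and membrane-permeability phenotypes are per cents of healthy-nucleus cells.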

[1] = 12 h, 1 µM, compound concentration 1 uM
[2] = 12 h, 10 µM, compound concentration 10 uM
[3] = 24 h, 1 µM, compound concentration 1 uM
[4] = 24 h, 10 µM, compound concentration 10 uM
[5] = 48 h, 1 µM, compound concentration 1 uM
[6] = 48 h, 10 µM, compound concentration 10 uM

SMILES: O=C1Nc2ccc(C(=O)c3ccco3)cc2C1=Cc1cc(Cl)c(O)c(Cl)c1 [GW406108X]
- Population Apoptotic (%) [1]: 28% and 31%
- Population Fragmented Nuclei (%) [1]: 8% and 6%
- Population Healthy Nuclei (%) [1]: 65% and 68%
- Population Hoechst High Intensity Objects (%) [1]: 0%
- Population Membrane Permeable-Phenotype (%) [1]: 6%
- Population Mitochondria Different-Phenotype (%) [1]: 1%
- Population Mitotic Cells (%) [1]: 71% and 68%
- Population Normal (%) [1]: 99% and 100%
- Population Pyknosed Nuclei (%) [1]: 25% and 24%
- Population Tubulin-Different-Phenotype (%) [1]: 16% and 8%
- Total Cell Count [1]: 224 and 230
- Population Apoptotic (%) [2]: 44% and 41%
- Population Fragmented Nuclei (%) [2]: 8% and 11%
- Population Healthy Nuclei (%) [2]: 69% and 67%
- Population Hoechst High Intensity Objects (%) [2]: 0% and 2%
- Population Membrane Permeable-Phenotype (%) [2]: 6% and 5%
- Population Mitochondria Different-Phenotype (%) [2]: 0% and 2%
- Population Mitotic Cells (%) [2]: 55% and 58%
- Population Normal (%) [2]: 100% and 97%
- Population Pyknosed Nuclei (%) [2]: 21% and 20%
- Population Tubulin-Different-Phenotype (%) [2]: 18% and 14%
- Total Cell Count [2]: 178 and 206
- Population Apoptotic (%) [3]: 46% and 45%
- Population Fragmented Nuclei (%) [3]: 8% and 9%
- Population Healthy Nuclei (%) [3]: 72%
- Population Hoechst High Intensity Objects (%) [3]: 0%
- Population Membrane Permeable-Phenotype (%) [3]: 5% and 4%
- Population Mitochondria Different-Phenotype (%) [3]: 0% and 1%
- Population Mitotic Cells (%) [3]: 53% and 55%
- Population Normal (%) [3]: 100%
- Population Pyknosed Nuclei (%) [3]: 18% and 17%
- Population Tubulin-Different-Phenotype (%) [3]: 15% and 10%
- Total Cell Count [3]: 248 and 224
- Population Apoptotic (%) [4]: 58% and 43%
- Population Fragmented Nuclei (%) [4]: 7% and 17%
- Population Healthy Nuclei (%) [4]: 71% and 54%
- Population Hoechst High Intensity Objects (%) [4]: 0% and 1%
- Population Membrane Permeable-Phenotype (%) [4]: 9% and 10%
- Population Mitochondria Different-Phenotype (%) [4]: 1%
- Population Mitotic Cells (%) [4]: 41% and 56%
- Population Normal (%) [4]: 100% and 98%
- Population Pyknosed Nuclei (%) [4]: 21% and 28%
- Population Tubulin-Different-Phenotype (%) [4]: 27% and 23%
- Total Cell Count [4]: 169 and 205
- Population Apoptotic (%) [5]: 70% and 55%
- Population Fragmented Nuclei (%) [5]: 10% and 9%
- Population Healthy Nuclei (%) [5]: 76% and 77%
- Population Hoechst High Intensity Objects (%) [5]: 0%
- Population Membrane Permeable-Phenotype (%) [5]: 9% and 3%
- Population Mitochondria Different-Phenotype (%) [5]: 0%
- Population Mitotic Cells (%) [5]: 29% and 44%
- Population Normal (%) [5]: 100%
- Population Pyknosed Nuclei (%) [5]: 12%
- Population Tubulin-Different-Phenotype (%) [5]: 15% and 5%
- Total Cell Count [5]: 242 and 224
- Population Apoptotic (%) [6]: 61% and 68%
- Population Fragmented Nuclei (%) [6]: 11% and 16%
- Population Healthy Nuclei (%) [6]: 66% and 56%
- Population Hoechst High Intensity Objects (%) [6]: 0% and 1%
- Population Membrane Permeable-Phenotype (%) [6]: 12% and 10%
- Population Mitochondria Different-Phenotype (%) [6]: 0% and 1%
- Population Mitotic Cells (%) [6]: 38% and 31%
- Population Normal (%) [6]: 100% and 98%
- Population Pyknosed Nuclei (%) [6]: 22% and 26%
- Population Tubulin-Different-Phenotype (%) [6]: 36% and 31%
- Total Cell Count [6]: 163 and 205

SMILES: CC(=O)O[C@H]1C(=O)[C@@]2(C)[C@H]([C@H](OC(=O)c3ccccc3)[C@]3(O)C[C@H](OC(=O)[C@H](O)[C@@H](NC(=O)c4ccccc4)c4ccccc4)C(C)=C1C3(C)C)[C@]1(OC(C)=O)CO[C@@H]1C[C@@H]2O [PACLITAXEL]
- Population Apoptotic (%) [2]: 50% and 51% and 43% and 57%
- Population Fragmented Nuclei (%) [2]: 18% and 14% and 8% and 16%
- Population Healthy Nuclei (%) [2]: 60% and 57% and 66%
- Population Hoechst High Intensity Objects (%) [2]: 0%
- Population Membrane Permeable-Phenotype (%) [2]: 2% and 1%
- Population Mitochondria Different-Phenotype (%) [2]: 4% and 1% and 2% and 7%
- Population Mitotic Cells (%) [2]: 50% and 48% and 56% and 42%
- Population Normal (%) [2]: 100% and 99%
- Population Pyknosed Nuclei (%) [2]: 21% and 28% and 24% and 17%
- Population Tubulin-Different-Phenotype (%) [2]: 14% and 15% and 13%
- Population Apoptotic (%) [4]: 68% and 71% and 75% and 53%
- Population Fragmented Nuclei (%) [4]: 14% and 11% and 18%
- Population Healthy Nuclei (%) [4]: 61% and 56% and 63%
- Population Hoechst High Intensity Objects (%) [4]: 0%
- Population Membrane Permeable-Phenotype (%) [4]: 0% and 2% and 1%
- Population Mitochondria Different-Phenotype (%) [4]: 4% and 10% and 7% and 8%
- Population Mitotic Cells (%) [4]: 31% and 28% and 24% and 46%
- Population Normal (%) [4]: 100% and 99%
- Population Pyknosed Nuclei (%) [4]: 23% and 28% and 25% and 19%
- Population Apoptotic (%) [6]: 92% and 82% and 86% and 71%
- Population Fragmented Nuclei (%) [6]: 23% and 16% and 19% and 22%
- Population Healthy Nuclei (%) [6]: 60% and 62% and 63%
- Population Hoechst High Intensity Objects (%) [6]: 0%
- Population Membrane Permeable-Phenotype (%) [6]: 1% and 7% and 3%
- Population Mitochondria Different-Phenotype (%) [6]: 6% and 9% and 7%
- Population Normal (%) [6]: 100% and 99%
- Population Pyknosed Nuclei (%) [6]: 15% and 20% and 16%
- Population Tubulin-Different-Phenotype (%) [6]: 14% and 19% and 11% and 10%
